For orientation: apparent Kd means the concentration giving half-maximal binding under the conditions of the assay.

Results on 48 sequences are retold here after the EternaBench riboswitch data.

The test system of this series is MS2 coat protein. The series is described as follows: apparent Kd, MS2 coat protein; higher = weaker binding; RNA-MaP array; FMN 200 µM where present. Summed up: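 In 100 mM Tris-HCl pH 7.5, 80 mM KCl, 4 mM MgCl2, BSA, DTT, yeast tRNA and Tween-20, SNAP-549-labelled MS2 coat protein was titrated from 0.7 or 1.5 nM, doubling to 3 µM, over designs transcribed by stalled E. coli RNA polymerase on Illumina sequencing-chip clusters. This was done first without ligand, then with ligand held constant. After green signal was normalised to red-channel RNA signal and control-cluster median Fmax, the apparent Kd was taken as the median of filtered per-cluster binding-curve fits.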

The mark [1] stands for this setting: designed as: OFF switch for flavin mononucleotide, no ligand.
Setting [2] is: ligand present: flavin mononucleotide, designed as: OFF switch for flavin mononucleotide.
The mark [3] stands for this setting: designed as: ON switch for flavin mononucleotide, no ligand.
Setting [4] is: ligand present: flavin mononucleotide, designed as: ON switch for flavin mononucleotide.

Regarding “UAUAUUUAUGUAGGAUAUGGUAUAUAAAAUAUACCAGAAGGACAUGAGGAUCACCCAUGUAUGAAAUUCCAUAAUUGCCGUGUA”, the “apparent Kd” value was 12.7 nM under setting [1] and 14.8 nM under setting [2].
For “UUUGUAUAGCAAGGAUAUGUUUAAUUAUAGUUGCCUCAUACAUGAGGAUCACCCAUGUUUUACUUACAGAAGGUGCAAUGAUUU” the same measures were 316 nM and 317 nM.
Turning to “ACAUGAGGAUCACCCAUGUGACCACAAUGGCUGAUGUAACAACAGGAUAUUCGUGAAUAUCUAACGAAGAAGGGUUAUGACUGG”, the “apparent Kd” value under setting [1] is 71.4 nM and the “apparent Kd” value under setting [2] worked out at 65.2 nM.
On to “CCACGUCAGAUUAACAUGAGGAUCACCCAUGUCUUUUGACAUGAGGAUAUGGAUCCUAAUUGGAUCCAGAAGGCAUGGACGUGG”, for which the “apparent Kd” value came out at 963 nM under setting [3] and 96.9 nM under setting [4].
For “AGAAGGCUACAGAAGGGACACACACGGUGGGAGUCAGGAUAUGUAGUGAAAACGUUACAUGAGGAUCACCCAUGUAGACCUUCC” the same measures were 141 nM and 18.4 nM.
On to “CGAUAGGACAGAGGAUAUACACAUGAGGAUCACCCAUGUGAUUACAACGCUUAAGCUCCAAACAUGUAGAAGGCUGUCCUAUCG”, for which the “apparent Kd” value under setting [1] came out at 21.7 nM and the “apparent Kd” value under setting [2] worked out at 27.9 nM.
For “UUAUGUUUUGUAGGAUAUCAUUAGAUUUGUAAUUUAAUUGUAAUUUAGAUAUGAGAAGGACAUUUACAUGAGGAUCACCCAUGU” the same measures were 16.1 nM and 11.5 nM.
Turning to “CAGUACUGAGGAUAUACAUGAGGAUCACCCAUGUGUUCCUUGUAGGAUAUGCGCAAAAGUAGAAGGCAGAAGGACAUGUGCCUA”, the “apparent Kd” value is 7.48 nM under setting [1] and 6.45 nM under setting [2].
Take “AUUAAUUAAUUAAUACAUGAGGAUCACCCAUGUAAUAAGAUCAAGGAUAUCAGCUCGAAUAGAGCUGAGAAGGUGAUCACAUGU”: the “apparent Kd” value turned out to be 555 nM under setting [3] and 226 nM under setting [4].
As for “GCGAUUAAGUAGAAGGUACAAUAUAUAUCAUUGUAAGGAUAUACUUACAUGAGGAUCACCCAUGUUAAAGGAUAUAAUAAUCGC”, the “apparent Kd” value by setting is: under setting [3], 9.08 nM; under setting [4], 8.98 nM.
As to “GGGUACAUCGGAGGAUAUCAUGUACAUACAUGAGGAUCACCCAUGUCGAUGGAGACAUCGGAGAUUGAGAAGGCCGAUGUACCG”, the “apparent Kd” value reads like this: under setting [3], 230 nM; under setting [4], 9.27 nM.
“CUGACAGCGCAGAAGGGAGAUCCUACAUGAGGAUCACCCAUGUGGGCUCUCAGGAUAUGCACGUGUAUGCUGAAAGUAGCAUUG”: the “apparent Kd” value runs as follows: under setting [3], 17.2 nM; under setting [4], 7.17 nM.
For “AGGUCGAGUGUGAGGAUAUUGACCGGACGACCCAUCGAGAAGGCACAUGAGGAUCACCCAUGUGAUUCAGCUCA”, the “apparent Kd” value was 15 nM under setting [1] and 17.1 nM under setting [2].
For “AUCCGGCGUGUAGGAUAUGGAAAAGAUUAGGAACCAGAAGGACAUGAGGAUCACCCAUGUACAUGUAAACAGUCAUCACCGGAA”, the “apparent Kd” value is 11.4 nM under setting [1] and 28.6 nM under setting [2].
Turning to “UUGAUACAUACCUCCAUAAACAUGAGGAUCACCCAUGUAAGUGAGGAUAUAGAUUGUUUAGUAUACUAGAAGGCACUUAGAUAU”, the “apparent Kd” value under setting [1] was 13.1 nM and the “apparent Kd” value under setting [2] came to 11.9 nM.
Take “UGAGGACAUGAGGAUCACCCAUGUAAGGAUAUGCGGAGAGUUUGGAGAGGUUGAGGAGGCAGAAGGUACGGGAU”: the “apparent Kd” value came to 155 nM under setting [1] and 79.1 nM under setting [2].
For the sequence “UGUUGUAUUACAGGAUAUCUAUUGUUUUUAUUUAGAGAAGGGUAUUCACAUGAGGAUCACCCAUGUAUAUACGAGGAAGUUGUG”, the “apparent Kd” value under setting [3] turned out to be 59.4 nM and the “apparent Kd” value under setting [4] was 63.2 nM.
Consider “AAUAACAGAGGAUAUACUAUUUUAUGUGUUUGUUGUUUUAAACAUGAGGAUCACCCAUGUAGAAGGCUGAUUGA”, for which the “apparent Kd” value came out at 38.2 nM under setting [1] and 45.4 nM under setting [2].
With “UUAUGUUUUGUAGGAUAUCAUUAGUUAUGUAUUAUAAUUGAAAUUUUGUUAUGAGAAGGACAUUUACAUGAGGAUCACCCAUGU”, the “apparent Kd” value under setting [1] was determined as 13.9 nM and the “apparent Kd” value under setting [2] came out at 9.9 nM.
Regarding “GUGAGUAGUCAGGAUAUGCUGUACAAAAGUACAGCAGAAGGGAUUACAUGAGGAUCACCCAUGUUAUCUUCAUG”, the “apparent Kd” value by setting is: under setting [1], 185 nM; under setting [2], 510 nM.
For “CGGACGUCAGGAUAUCUGAUGUCUAACUUCGGUUAGACAUCAGAGAAGGGACAUGAGGAUCACCCAUGUCCGAG” the same measures were 22.2 nM and 16.9 nM.
For “CUUUUGUGAGGAUAUCAGUAGUAAAUAAAUAUAAUUACUACUGAGAAGGCACAUGAGGAUCACCCAUGUUCCUC” the same measures were 39.7 nM and 274 nM.
Consider “CCUUUGUCAGGAUAUCGAAAAGGGAGGCCAAAAGCCUCCGGUGAGAAGGGACAUGAGGAUCACCCAUGUGAAAA”, for which the “apparent Kd” value under setting [1] was 46.4 nM and the “apparent Kd” value under setting [2] is 159 nM.
For “CGCAUGCGUAGUAUUAGUUGCUGACAGGAUAUGACAUGAGGAUCACCCAUGUUUAUUAAGAAGAUUCAGAAGGGUCACGUUGCG” the same measures were 6.87 nM and 5.8 nM.
Consider “GGUCCAAUAUGAGGAUAUAGCAUCGUAUAGAUGCUAGAAGGCGUGUCGGUAGACAUGAGGAUCACCCAUGUAUUACAAUGGACC”, for which the “apparent Kd” value reads like this: under setting [3], 114 nM; under setting [4], 32 nM.
In the same order, the values of “GUAGCUAUCGGAGGAUAUUCAUUAUACAUGAGGAUCACCCAUGUUAAAGUGGGAGAAGGCCGAUAGCUACAAGAGCGAAAGCUC” are 35.8 nM and 8.13 nM.
“UGUCGGAGCAGAGGAUAUUACAUGAGGAUCACCCAUGUAAUAAGAUCAAGCUGGAAACAGCAAUGUAAGAAGGCUGCUCCGACA”: the “apparent Kd” value came out at 16.9 nM under setting [1] and 43.3 nM under setting [2].
In the case of “UGGUUUGGGCUAGAUGCACAGACAUGAGGAUCACCCAUGUCUGAGGAUAUGCGUCAACAUAGGCAGCAGAAGGCAGACAUUCGC”, the “apparent Kd” value came out at 16.8 nM under setting [1] and 30.5 nM under setting [2].
“AUCAGCUCGUCAGGAUAUACGUCACUGCGUCAGCAGUGUGGUAAGAGCACAUGAGGAUCACCCAUGUAGAAGGGACGAGCUGAU”: the “apparent Kd” value by setting is: under setting [1], 6.31 nM; under setting [2], 9.48 nM.
Take “AUACAUGAGGAUCACCCAUGUAAUUAAUUAACUUGUAAGAUCAAGGAUAUCAGCUCGAAUAGAGCUGAGAAGGUGAUCACAUGU”: the “apparent Kd” value runs as follows: under setting [3], 179 nM; under setting [4], 220 nM.
On to “CUACGCUAGGAGAAGGGCUAGAGUGUGAUAUAUUUGCCCGCGAGCACAUGAGGAUCACCCAUGUAGCAGGAUAUCCAAGCCGGU”, for which the “apparent Kd” value is, setting by setting: under setting [1], 7.59 nM; under setting [2], 16.8 nM.
For “UGUGUCUGUAGAGGAUAUCCGAGCGUUCGGCGAGGAGAAGGCUGCAACACAUGAGGAUCACCCAUGUAGGUUGUGUCUCCCUAC” the same measures were 10.9 nM and 32.2 nM.
Take “CGGUUGCGCUCCUAUGGUUUGAACAUGAGGAUCACCCAUGUACAGGAUAUAGUAAGAACGCCUUACUAGAAGGGUACGUUCUCG”: the “apparent Kd” value amounted to 18.9 nM under setting [1] and 22 nM under setting [2].
Regarding “AAUUACAUGUAGAAGGUACUUAAUUAAGUGUUGUAAGGAUAUACCAAUUUAUUAGUUUUAAAGAUACAUGAGGAUCACCCAUGU”, the “apparent Kd” value stood at 10.6 nM under setting [3] and 9.2 nM under setting [4].
In the same order, the values of “GUAUAUAUUACAUGAGGAUCACCCAUGUCAGAACGGGUAAUCAGAAGGUACUAUUAGAGAAAGAGUAAGGAUAUGAUUAUAUAC” are 329 nM and 33.9 nM.
Take “AGUGUCAUCGAGAAGGCCUCAACAUGAGGAUCACCCAUGUUGCAAAAUGGGAGGAUAUCGCGCAAAAAGCUACGUUUCGUAGCA”: the “apparent Kd” value is, setting by setting: under setting [3], 43.1 nM; under setting [4], 6.96 nM.
With “GCAAGUACGAGAGGAUAUUGACAUGAGGAUCACCCAUGUAUUUGGGAGUGUUCACUGAAUUCUUACGAGAAGGCUCGUACAUGC”, the “apparent Kd” value runs as follows: under setting [1], 246 nM; under setting [2], 232 nM.
As for “AUUUUGUCAGGAUAUGAGUAGUAGGACGAAAGUGCUACUACUUAGAAGGGACAUGAGGAUCACCCAUGUCUUCC”, the “apparent Kd” value reads like this: under setting [1], 13.9 nM; under setting [2], 16.8 nM.
As for “UGUGUGUGACAGGAUAUGCUGGUUGUGAGGCGGGUAGAAGGGUCUACAUGAGGAUCACCCAUGUGGCCGGUUGG”, the “apparent Kd” value stood at 18.7 nM under setting [1] and 18.7 nM under setting [2].
With “GCUGACGAUGUAGGAUAUCAGUAUAAUAAAUACUGAGAAGGACAUGAGGAUCACCCAUGUACUCAACGUCAGCAGAGGAAACUC”, the “apparent Kd” value is 17.8 nM under setting [1] and 22.5 nM under setting [2].
Regarding “GCAUACAUUCGAGGAUAUCGGUGAACAAAUUAACGAGAAGGCGAUAUAAUUUUUAAACUUAUAGACAUGAGGAUCACCCAUGUA”, the “apparent Kd” value by setting is: under setting [3], 23.7 nM; under setting [4], 20.6 nM.
Turning to “UCCCUUAGUGUAAGGAUAUCGUUCCAUUGACGGAGCGAGAAGGUACAUGAGGAUCACCCAUGUGUCAAUGCCGG”, the “apparent Kd” value by setting is: under setting [1], 20 nM; under setting [2], 54.4 nM.
“AAAGUUUAAGCAGGAUAUCGACCAUUCCUUGAUGCUUCAUUGGUGCACAUGAGGAUCACCCAUGUCGAGAAGGGCUAUGAAGCU”: the “apparent Kd” value under setting [1] is 15.6 nM and the “apparent Kd” value under setting [2] stood at 47.4 nM.
Regarding “AAAAAGAUAGGAUAUACAUGAAAAAAAAAAAAAAAAAAAAGACAUGAGGAUCACCCAUGUAGAAGGGUCAAAAA”, the “apparent Kd” value runs as follows: under setting [1], 133 nM; under setting [2], 124 nM.
For “GCAAACAUGAGGAUCACCCAUGUCGGCUAUAAGUCCGCUCACAGAAGGGAUACGCCGGCAGGUGAUCAGGAUAUGUGGGCGCGC”, the “apparent Kd” value under setting [3] amounted to 239 nM and the “apparent Kd” value under setting [4] turned out to be 16.5 nM.
With “UUUAAACAUGAGGAUCACCCAUGUCGUUCAAAUCAAGGAUAUCAAGCGUGUGAGCACACUUGAGAAGGUGAAGCUC”, the “apparent Kd” value reads like this: under setting [3], 31 nM; under setting [4], 60.8 nM.
Consider “AGUGUGUGGCAGGAUAUGCGAUUUGUAGGUGUUGCAGAAGGGUCUACAUGAGGAUCACCCAUGUGUGCGGUUGA”, for which the “apparent Kd” value under setting [1] came to 283 nM and the “apparent Kd” value under setting [2] stood at 570 nM.
Consider “UGUAAUGUUAUUACAGAGGUUUAGAAGGAUAUACAUCGACAUGACCGUACAUGAGGAUCACCCAUGUAGAAGGUCUAACUUCGU”, for which the “apparent Kd” value is 5.43 nM under setting [1] and 5.31 nM under setting [2].
